Data reported in ChEMBL document CHEMBL1125789, “Synthesis and selective class III antiarrhythmic activity of novel N-heteroaralkyl-substituted 1-(aryloxy)-2-propanolamine and related propylamine derivatives” (J Med Chem, 1991).

How the values were obtained:
Canis familiaris [1] = assay: Ventricular effective refractory period by the compound in open chest anesthetized dog, after id administration at a dose of 10 mg/kg.; type: functional, Canis lupus familiaris, Heart; conditions: route intraduodenal
Canis familiaris [2] = assay: Atrial effective refractory period by the compound in open chest anesthetized dog, after iv administration at a dose of 5.0 mg/kg.; type: functional, Canis lupus familiaris, Cardiac atrium; set-up: unit not given here
Method in brief: (§1)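 Open-chest mongrel dogs under sodium pentobarbital anesthesia (30 mg/kg iv plus 5 mg/kg per h), paced at basic cycle length 300 ms. Atrial effective refractory period was determined by electrical stimulation before and after iv or intraduodenal compound and reported as change from control.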

Canis familiaris [3] = species on record: Canis familiaris; assay: Repolarization to reach -60mV, in canine Purkinje Fibers at a concentration of 3.0 uM at 300 ms (simulating tachycardia); type: functional, Canis lupus familiaris, Purkinje fiber
Method in brief: (§2)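 Isolated canine Purkinje fiber bundles were driven by square-wave pulses 2.0 ms long at 2× threshold and equilibrated ≥1 h to steady state. Each concentration was superfused 45–60 min before recording, and action potentials were sampled at 4–6 sites per fiber in control and after drug, giving Vmax and APD to −60 mV.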

Canis familiaris [4] = assay: Mean arterial pressure by the compound in open chest anesthetized dog, after id administration at a dose of 10 mg/kg.; type: functional, Canis lupus familiaris, Artery; conditions: route intraduodenal
Method in brief: (§3)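 Hemodynamics (heart rate, mean arterial pressure) recorded in pentobarbital-anesthetized (30 mg/kg iv, 5 mg/kg per h maintenance) open-chest mongrel dogs during the refractoriness study at BCL 300 ms. Readings were taken before and after iv or intraduodenal compound and expressed as change from control.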

Canis familiaris [5] = species on record: Canis familiaris; assay: Maximum rate of rise of the upstroke of transmembrane potential, in canine Purkinje Fibers at a concentration of 0.3 uM at 300 ms (simulating tachycardia); type: functional; set-up: unit not given here; conditions: Canis lupus familiaris, Purkinje fiber; method in brief: as §2
Canis familiaris [6] = assay: Heart beat by the compound in open chest anesthetized dog, after id administration at a dose of 10 mg/kg.; type: functional, Canis lupus familiaris; conditions: route intraduodenal; method in brief: as §3
Canis familiaris [7] = species on record: Canis familiaris; assay: Maximum rate of rise of the upstroke of transmembrane potential, in canine Purkinje Fibers at a concentration of 0.3 uM at 1000 ms (simulating normal heart rate); type: functional; set-up: unit not given here; conditions: Canis lupus familiaris, Purkinje fiber; method in brief: as §2
Canis familiaris [8] = assay: Atrial conduction time by the compound in open chest anesthetized dog, after id administration at a dose of 10 mg/kg.; type: functional, Canis lupus familiaris, Cardiac atrium; conditions: route intraduodenal
Method in brief: (§4)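 Mongrel dogs anesthetized with sodium pentobarbital (30 mg/kg iv, then 5 mg/kg per h), chest opened, paced at BCL 300 ms. Atrial conduction time was taken as the interval between electrograms recorded at the proximal and distal sites of the atrial recording electrode array, before and after iv or intraduodenal dosing. Values are changes from control.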

Canis familiaris [9] = species on record: Canis familiaris; assay: Maximum rate of rise of the upstroke of transmembrane potential, in canine Purkinje Fibers at a concentration of 3.0 uM at 1000 ms (simulating normal heart rate); type: functional; set-up: unit not given here; conditions: Canis lupus familiaris, Purkinje fiber; method in brief: as §2
Canis familiaris [10] = assay: Mean arterial pressure by the compound in open chest anesthetized dog, after iv administration at a dose of 5.0 mg/kg.; type: functional, Canis lupus familiaris, Artery; set-up: unit not given here; method in brief: as §3
Canis familiaris [11] = species on record: Canis familiaris; assay: Maximum rate of rise of the upstroke of transmembrane potential, in canine Purkinje Fibers at a concentration of 1.0 uM at 1000 ms (simulating normal heart rate); type: functional; set-up: unit not given here; conditions: Canis lupus familiaris, Purkinje fiber; method in brief: as §2
Canis familiaris [12] = species on record: Canis familiaris; assay: Maximum rate of rise of the upstroke of transmembrane potential, in canine Purkinje Fibers at a concentration of 1.0 uM at 300 ms (simulating tachycardia); type: functional; set-up: unit not given here; conditions: Canis lupus familiaris, Purkinje fiber; method in brief: as §2
Canis familiaris [13] = assay: Ventricular conduction time by the compound in open chest anesthetized dog, after iv administration at a dose of 5.0 mg/kg.; type: functional, Canis lupus familiaris, Heart; set-up: unit not given here
Method in brief: (§5)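 Mongrel dogs were anesthetized with sodium pentobarbital (30 mg/kg iv, then 5 mg/kg per h), the chest opened, and the heart paced at BCL 300 ms. Compound was given iv or intraduodenally. Ventricular conduction time was taken as the interval between electrograms at the proximal and distal sites of the recording electrode array. 2-5 dogs per dose.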

Canis familiaris [14] = assay: Atrial conduction time by the compound in open chest anesthetized dog, after iv administration at a dose of 5.0 mg/kg.; type: functional, Canis lupus familiaris, Cardiac atrium; set-up: unit not given here; method in brief: as §4
Canis familiaris [15] = species on record: Canis familiaris; assay: repolarization to reach -60mV, in canine Purkinje Fibers at a concentration of 0.3 uM at 1000 ms (simulating normal heart rate); type: functional, Canis lupus familiaris, Purkinje fiber
Method in brief: (§6)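 Purkinje fiber bundles were stimulated with square-wave current pulses of 2.0 ms at twice threshold and equilibrated for at least 1 h, or until action potential parameters were steady. Each concentration was superfused for 45-60 min to reach steady state. Action potentials were recorded at four to six sites per fiber, under control and after drug.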

Canis familiaris [16] = species on record: Canis familiaris; assay: repolarization to reach -60mV, in canine Purkinje Fibers at a concentration of 1.0 uM at 1000 ms (simulating normal heart rate); type: functional, Canis lupus familiaris, Purkinje fiber; method in brief: as §6
Canis familiaris [17] = assay: Ventricular effective refractory period by the compound in open chest anesthetized dog, after iv administration at a dose of 5.0 mg/kg.; type: functional, Canis lupus familiaris, Heart; set-up: unit not given here
Canis familiaris [18] = species on record: Canis familiaris; assay: Maximum rate of rise of the upstroke of transmembrane potential, in canine Purkinje Fibers at a concentration of 3.0 uM at 300 ms (simulating tachycardia); type: functional; set-up: unit not given here; conditions: Canis lupus familiaris, Purkinje fiber; method in brief: as §2
Canis familiaris [19] = assay: Ventricular conduction time by the compound in open chest anesthetized dog, after id administration at a dose of 10 mg/kg.; type: functional, Canis lupus familiaris, Heart; conditions: route intraduodenal; method in brief: as §5
Canis familiaris [20] = species on record: Canis familiaris; assay: Repolarization to reach -60mV, in canine Purkinje Fibers at a concentration of 1.0 uM at 300 ms (simulating tachycardia); type: functional, Canis lupus familiaris, Purkinje fiber; method in brief: as §2
Canis familiaris [21] = assay: Atrial effective refractory period by the compound in open chest anesthetized dog, after id administration at a dose of 10 mg/kg.; type: functional, Canis lupus familiaris, Cardiac atrium; conditions: route intraduodenal; method in brief: as §1
Canis familiaris [22] = assay: Heart beat by the compound in open chest anesthetized dog, after iv administration at a dose of 5.0 mg/kg.; type: functional, Canis lupus familiaris; set-up: unit not given here; method in brief: as §3
Canis familiaris [23] = species on record: Canis familiaris; assay: Repolarization to reach -60mV, in canine Purkinje Fibers at a concentration of 0.3 uM at 300 ms (simulating tachycardia); type: functional, Canis lupus familiaris, Purkinje fiber; method in brief: as §2
Canis familiaris [24] = species on record: Canis familiaris; assay: repolarization to reach -60mV, in canine Purkinje Fibers at a concentration of 3.0 uM at 1000 ms (simulating normal heart rate); type: functional, Canis lupus familiaris, Purkinje fiber; method in brief: as §6

CN(Cc1ccc2ccccc2n1)CC(O)COc1ccc(NS(C)(=O)=O)cc1 (centres undefined)
VERP (Canis familiaris [1]): 20
AERP (Canis familiaris [2]): 45
APD (Canis familiaris [3]): 27%
MBP (Canis familiaris [4]): -5
Vmax (Canis familiaris [5]): 5
HR (Canis familiaris [6]): -15
Vmax (Canis familiaris [7]): -2
ACT (Canis familiaris [8]): -4
Vmax (Canis familiaris [9]): -7
MBP (Canis familiaris [10]): -9
Vmax (Canis familiaris [11]): 6
Vmax (Canis familiaris [12]): 15
VCT (Canis familiaris [13]): -2
ACT (Canis familiaris [14]): -9
APD (Canis familiaris [15]): 19%
APD (Canis familiaris [16]): 43%
VERP (Canis familiaris [17]): 21
Vmax (Canis familiaris [18]): -9
VCT (Canis familiaris [19]): 1
APD (Canis familiaris [20]): 19%
AERP (Canis familiaris [21]): 31
HR (Canis familiaris [22]): -18
APD (Canis familiaris [23]): 8%
APD (Canis familiaris [24]): 62%
